Assay results published in ChEMBL document CHEMBL1154842, “Synthesis, radiolabeling, and biological evaluation of (R)- and (S)-2-amino-3-[(18)F]fluoro-2-methylpropanoic acid (FAMP) and (R)- and (S)-3-[(18)F]fluoro-2-methyl-2-N-(methylamino)propanoic acid (NMeFAMP) as potential PET radioligands for imaging brain tumors” (J Med Chem, 2010).
One block for each compound: values may come before it.

How the values were obtained:
9L [1] = assay: Cellular uptake in rat 9L cells assessed as inhibition of uptake at 5 uCi measured […] by gamma counting in presence of system A transport inhibitor MeAIB relative to control; type: ADME, cell-based; set-up: scale not given: the % may be the effect or the level left
Procedure, shortened: (§1)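 9L rat gliosarcoma cells, grown in DMEM with 10% FCS, were trypsinised and washed in HBSS. About 5×10^5 cells were incubated with 5 μCi tracer in amino-acid-free HBSS for 30 min at 37 °C, with or without 10 mM final BCH, MeAIB or ACS (3.3 mM each Ala/Cys/Ser). Cells were washed cold, gamma-counted and decay-corrected. Inhibition is percent of control; triplicates, one-way ANOVA.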

9L [2] = assay: Cellular uptake in rat 9L cells assessed as inhibition of uptake at 5 uCi measured […] by gamma counting in presence of system ASC transport inhibitor ACS relative to control; type: ADME, cell-based; set-up: scale not given: the % may be the effect or the level left; procedure, shortened: as §1
9L [3] = assay: Cellular uptake in rat 9L cells at 5 uCi measured […] by gamma counting in presence of system L transport inhibitor BCH; type: ADME, cell-based
Procedure, shortened: (§2)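 9L rat gliosarcoma cells (DMEM, 10% FCS, 37 °C, 5% CO2) were trypsinised and washed in HBSS. About 5×10^5 cells took up 5 μCi tracer for 30 min in 0.1 mL amino acid-free HBSS, with inhibitor at 10 mM final (ACS: 3.3 mM each of alanine, cysteine, serine). Cells were spun and rinsed twice with ice-cold HBSS, then gamma counted with decay correction. Triplicates; uptake is % ID per 5×10^5 cells.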

9L [4] = assay: Cellular uptake in rat 9L cells at 5 uCi measured […] by gamma counting; type: ADME, cell-based
Procedure, shortened: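 9L rat gliosarcoma cells, grown in DMEM with 10% FCS, were trypsinised and washed in HBSS. About 5×10^5 cells were exposed to 5 μCi tracer in amino-acid-free HBSS for 30 min at 37 °C, 5% CO2, then centrifuged and rinsed twice with ice-cold HBSS. Cells were gamma-counted and decay-corrected, with uptake reported as % of initial dose per 5×10^5 cells ± SD, n=3.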

9L [5] = assay: Cellular uptake in rat 9L cells at 5 uCi measured […] by gamma counting in presence of system A transport inhibitor MeAIB; type: ADME, cell-based; procedure, shortened: as §2
9L [6] = assay: Cellular uptake in rat 9L cells at 5 uCi measured per 0.5 million cells by gamma counting in presence of system ASC transport inhibitor ACS
9L [7] = assay: Cellular uptake in rat 9L cells assessed as inhibition of uptake at 5 uCi measured […] by gamma counting in presence of system L transport inhibitor BCH relative to control; type: ADME, cell-based; set-up: scale not given: the % may be the effect or the level left; procedure, shortened: as §1
[8] = rat, in vivo, iv, 1 h
[9] = rat, in vivo, iv, 1 h; remark: listed apart in the source
[10] = Ratio of drug level from tumor to brain of Fischer 344 rat bearing rat 9L cells at 20 uCi, iv after 60 mins; details: in vivo, 1 h

Compound: CN[C@@](C)(CF)C(=O)O.Cl
Activity (9L [1]): 92%
Activity (9L [2]): 89%
Drug uptake (9L [3]): 3.26 %ID
Drug uptake (9L [4]): 7.08 %ID
Drug uptake (9L [5]): 0.6 %ID
Drug uptake (9L [6]): 0.75 %ID
Activity (9L [7]): 54%

Compound: CN[C@](C)(CF)C(=O)O.Cl
Activity (9L [1]): 79%
Activity (9L [2]): 58%
Drug uptake (9L [3]): 2.76 %ID
Drug uptake (9L [4]): 3.87 %ID
Drug uptake (9L [5]): 0.82 %ID
Drug uptake (9L [6]): 1.62 %ID
Activity (9L [7]): 29%

Compound: C[C@@](N)(CF)C(=O)O.Cl
Activity (9L [1]): 31%
Activity (9L [2]): 72%
Drug uptake (9L [3]): 1.21 %ID
Drug uptake (9L [4]): 4.77 %ID
Drug uptake (9L [5]): 3.29 %ID
Drug uptake (9L [6]): 1.33 %ID
Activity (9L [7]): 75%

Compound: C[C@](N)(CF)C(=O)O.Cl
Activity (9L [1]): 58%
Activity (9L [2]): 87%
Drug uptake (9L [3]): 4.27 %ID
Drug uptake (9L [4]): 13.06 %ID
Drug uptake (9L [5]): 5.51 %ID
Drug uptake (9L [6]): 1.7 %ID
Activity (9L [7]): 67%

Drug uptake [8]: 0.26 % ID/g
Compound: N[C@]1(C(=O)O)C[C@@H]([18F])C1 [FLUCICLOVINE F18]

Drug uptake [9]: 1.05 % ID/g
Drug uptake [8]: 1.3 % ID/g
Ratio [10]: 0.8
Compound: OC[C@H]1O[C@@H](O)[C@H]([18F])[C@@H](O)[C@@H]1O [FLUDEOXYGLUCOSE-F18]
